Experimental data reported in ChEMBL document CHEMBL3259666, “Discovery of a neuroprotective chemical, (S)-N-(3-(3,6-dibromo-9H-carbazol-9-yl)-2-fluoropropyl)-6-methoxypyridin-2-amine [(-)-P7C3-S243], with improved druglike properties” (J Med Chem, 2014).
The source made the active and inactive calls. No cut-off for these calls is given here.

Assays:
Mus musculus [1] = experiment: Neuroprotective activity in wild type C57BL/J6 mouse assessed as survival of newborn hippocampal neurons at 0.1 to 10 uM, icv administered for 7 days by BrdU staining-based microscopy relative to vehicle-treated control; type: functional, organism-based
Procedure, shortened: (§1)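 Adult (12-week) wild-type C57BL/J6 mice. Compound infused ICV into the left lateral ventricle by osmotic minipump at 0.5 μL/h for 7 days, with BrdU 50 mg/kg/day IP for 6 days. Perfused 24 h after the last BrdU dose. BrdU antigen unmasked (formamide/SSC at 65 °C, then 2 M HCl); anti-BrdU staining. BrdU+ cells in the contralateral dentate gyrus SGZ counted in every fifth 40 μm section and normalised to dentate gyrus volume.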

Translocator protein = Translocator protein (Homo sapiens, UniProt P30536); experiment: Inhibition of TSPO (unknown origin)
Translocator protein, sequence (P30536 whole entry): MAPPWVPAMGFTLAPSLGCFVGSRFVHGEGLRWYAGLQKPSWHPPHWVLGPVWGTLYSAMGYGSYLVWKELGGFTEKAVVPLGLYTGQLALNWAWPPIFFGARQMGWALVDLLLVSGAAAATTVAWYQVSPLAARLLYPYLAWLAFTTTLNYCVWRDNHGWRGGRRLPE

Mus musculus [2] = experiment: Neuroprotective activity in substantia nigra of C57Bl/6 mouse neurogenesis model assessed as protection from MPTP-induced cell death in mature neurons at 5 mg/kg/day, ip bid administered for 21 days by immunohistochemical analysis relative to vehicle-treated control; type: functional, organism-based
Procedure, shortened: (§2)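 MPTP model in adult male C57Bl/6 mice, individually housed 1 week. MPTP free base 30 mg/kg/day IP for 5 days. From day 6 (24 h after the last MPTP dose), compound or vehicle given IP twice daily for 21 days. Mice were then perfused with 4% paraformaldehyde. SNc sectioned at 30 μm intervals and every fourth section stained for TH (DAB, hematoxylin counterstain). TH+ cells counted blinded; mean ± SEM, compared with vehicle + MPTP.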

Brain [3] = experiment: AUC in mouse brain at 20 mg/kg, ip by HPLC/MS/MS analysis; type: ADME, organism-based; set-up: dose 20 mg/kg, route intraperitoneal; details: in vivo
Procedure, shortened: (§3)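 Mouse PK. Compound formulated in 5% DMSO/10% cremophor EL/85% D5W (pH 7.2) and given IV, IP or by oral gavage. Mice killed at varying times with CO2. Citrated plasma and PBS brain homogenate (3-fold volume) were protein-precipitated with acetonitrile containing 0.15% formic acid and analysed by HPLC/MS/MS against spiked blank standards. Noncompartmental analysis was used, with F = (AUCoral/AUCIV)×(DoseIV/Doseoral)×100%. Values are mean ± SEM.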

Plasma [4] = experiment: Bioavailability in mouse plasma at 20 mg/kg, ip by HPLC/MS/MS analysis; type: ADME, organism-based; details: in vivo; procedure, shortened: as §3
[5] = Half life in mouse at 20 mg/kg, ip by HPLC/MS/MS analysis; type: ADME, organism-based; set-up: dose 20 mg/kg, route intraperitoneal; details: in vivo; procedure, shortened: as §3
[6] = Half life in mouse at 10 mg/kg, ip by HPLC/MS/MS analysis; type: ADME, organism-based; set-up: dose 10 mg/kg, route intraperitoneal; details: in vivo; procedure, shortened: as §3
Mus musculus [7] = experiment: Toxicity in C57Bl/6 mouse assessed as effect on weight up to 10 mg/kg/day, ip bid administered for 21 days; type: organism-based; set-up: route intraperitoneal; details: in vivo, 504 h
Mus musculus [8] = experiment: Toxicity in C57Bl/6 mouse assessed as effect on behavior up to 10 mg/kg/day, ip bid administered for 21 days; type: organism-based; set-up: route intraperitoneal; details: in vivo, 504 h
Hepatocyte = experiment: Half life in mouse hepatocytes; type: ADME, cell-based
Mus musculus [9] = experiment: Neuroprotective activity in wild type C57BL/J6 mouse assessed as survival of newborn hippocampal neurons at 10 uM, icv administered for 7 days by BrdU staining-based immunohistochemical analysis relative to vehicle-treated control; type: functional, organism-based
Procedure, shortened: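 Adult (12 week old) C57BL/J6 mice, environmentally deprived; compound infused via osmotic minipump into left lateral ventricle at 0.5 μL/h for 7 days. BrdU IP 50 mg kg–1 day–1 for 6 days during infusion; perfusion 24 h after last BrdU. BrdU+ cells in SGZ/dentate gyrus of contralateral hemisphere counted in every fifth 40 μm section, normalized to dentate gyrus volume; mean ± SEM.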

Mus musculus [10] = experiment: Neuroprotective activity in wild type C57BL/J6 mouse assessed as survival of newborn hippocampal neurons at 10 uM, icv administered for 7 days by BrdU staining-based microscopy relative to vehicle-treated control; type: functional, organism-based; procedure, shortened: as §1
Mus musculus [11] = experiment: Neuroprotective activity in substantia nigra of C57Bl/6 mouse neurogenesis model assessed as protection from MPTP-induced cell death in mature neurons at 10 mg/kg/day, ip bid administered for 21 days by immunohistochemical analysis relative to vehicle-treated control; type: functional; details: route intraperitoneal; procedure, shortened: as §2
Brain [12] = experiment: Bioavailability in mouse brain at 10 mg/kg, ip by HPLC/MS/MS analysis; type: ADME, organism-based; details: in vivo; procedure, shortened: as §3
Brain [13] = experiment: AUC in mouse brain at 10 mg/kg, ip by HPLC/MS/MS analysis; type: ADME, organism-based; set-up: dose 10 mg/kg, route intraperitoneal; details: in vivo; procedure, shortened: as §3
Brain [14] = experiment: Bioavailability in mouse brain at 20 mg/kg, ip by HPLC/MS/MS analysis; type: ADME, organism-based; details: in vivo; procedure, shortened: as §3
Plasma [15] = experiment: Bioavailability in mouse plasma at 10 mg/kg, ip by HPLC/MS/MS analysis; type: ADME, organism-based; details: in vivo; procedure, shortened: as §3
Mus musculus [16] = experiment: Toxicity in C57Bl/6 mouse assessed as effect on appearance up to 10 mg/kg/day, ip bid administered for 21 days; type: organism-based; set-up: route intraperitoneal; details: in vivo, 504 h
[17] = Half life in mouse at 10 mg/kg, iv by HPLC/MS/MS analysis; type: ADME, organism-based; set-up: dose 10 mg/kg, route intravenous; details: in vivo; procedure, shortened: as §3
Brain [18] = experiment: Bioavailability in mouse brain at 20 mg/kg, po by HPLC/MS/MS analysis; type: ADME, organism-based; details: in vivo; procedure, shortened: as §3
Plasma [19] = experiment: Bioavailability in mouse plasma at 20 mg/kg, po by HPLC/MS/MS analysis; type: ADME, organism-based; details: in vivo; procedure, shortened: as §3
Brain [20] = experiment: AUC in mouse brain at 20 mg/kg, po by HPLC/MS/MS analysis; type: ADME, organism-based; set-up: dose 20 mg/kg, route oral; details: in vivo; procedure, shortened: as §3
Liver microsome [21] = experiment: Half life in rat liver microsomes; type: ADME
Liver = experiment: Half life in mouse liver microsomes; type: ADME
Brain [22] = experiment: AUC in mouse brain at 10 mg/kg, iv by HPLC/MS/MS analysis; type: ADME, organism-based; set-up: dose 10 mg/kg, route intravenous; details: in vivo; procedure, shortened: as §3
Liver microsome [23] = experiment: Half life in dog liver microsomes; type: ADME, Canis lupus familiaris
[24] = Half life in monkey liver microsomes; type: ADME, Macaca mulatta; details: rhesus monkey
Mus musculus [25] = experiment: Neuroprotective activity in substantia nigra of C57Bl/6 mouse neurogenesis model assessed as protection from MPTP-induced cell death in mature neurons at 1 mg/kg/day, ip bid administered for 21 days by immunohistochemical analysis relative to vehicle-treated control; type: functional, organism-based; procedure, shortened: as §2
Mus musculus [26] = experiment: Neuroprotective activity in wild type C57BL/J6 mouse assessed as survival of newborn hippocampal neurons at 1 to 10 mg/kg/day, ip bid administered for 7 days by BrdU staining-based immunohistochemical analysis relative to vehicle-treated control; type: functional, organism-based
Procedure, shortened: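 Adult (12-week) wild-type C57BL/J6 mice. Compound given IP twice daily for 7 days, with BrdU 50 mg/kg/day IP. Perfused with 4% paraformaldehyde 24 h after the last BrdU dose. Anti-BrdU immunostaining after formamide/HCl unmasking. BrdU+ cells in the dentate gyrus SGZ counted in every fifth 40 μm section and normalised to dentate gyrus volume; mean ± SEM.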

Liver microsome [27] = experiment: Half life in human liver microsomes; type: ADME
[28] = Half life in mouse at 20 mg/kg, po by HPLC/MS/MS analysis; type: ADME, organism-based; set-up: dose 20 mg/kg, route oral; details: in vivo; procedure, shortened: as §3

## COc1cccc(NC[C@@H](F)Cn2c3ccc(Br)cc3c3cc(Br)ccc32)n1
Mus musculus [1]
  Activity: inactive
Translocator protein
  IC50: 680 nM
Mus musculus [2]
  Activity: inactive

## COc1cccc(NCC(F)Cn2c3ccc(Br)cc3c3cc(Br)ccc32)n1 (racemic)
Brain [3]
  AUC: 319 µg·min/g
Mus musculus [1]
  Activity: Active
Plasma [4]
  F: 90%
[5]
  half-life: 15 h
[6]
  half-life: > 24 h
Mus musculus [7]
  Activity: Non-toxic
Mus musculus [8]
  Activity: Non-toxic
Hepatocyte
  t1/2: > 4 h
Mus musculus [9]
  Activity: Active
Mus musculus [10]
  Activity: Active
Mus musculus [11]
  Activity: 85%
Brain [12]
  F: 28%
Brain [13]
  AUC: 189 µg·min/g
Brain [14]
  F: 48%
Plasma [15]
  F: 66%
Mus musculus [16]
  Activity: Non-toxic
[17]
  half-life: 7.4 h
Brain [18]
  F: 29%
Plasma [19]
  F: 38%
Brain [20]
  AUC: 388 µg·min/g
Liver microsome [21]
  t1/2: > 4 h
Liver
  t1/2: 0.817 h
Brain [22]
  AUC: 671 µg·min/g
Liver microsome [23]
  t1/2: 0.75 h
[24]
  t1/2: 1.35 h
Mus musculus [25]
  Activity: Active
Mus musculus [26]
  Activity: Active
Liver microsome [27]
  t1/2: 1.95 h
[28]
  half-life: 9.6 h
